Tests used:
[1] = Relative affinity for delta and mu receptors
Method in brief: (§1)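 Selectivity ratio = DADLE IC50 ratio (MVD) divided by morphine or EK IC50 ratio (GPI), with 100 nM antagonist. Where an IC50 ratio was below or near unity, a value of 1 was used.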

[2] = Relative affinity for delta and kappa receptors; method in brief: as §1
[3] = target: Delta-type opioid receptor (Mus musculus) (UniProt P32300); assay: Inhibition of DADLE binding to Opioid receptor delta 1 of mouse vas deferens
Method in brief: (§2)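 Electrically stimulated smooth muscle: guinea pig ileal longitudinal muscle with morphine or ethylketazocine, mouse vas deferens with DADLE. Antagonist 100 nM incubated 15 min (30 min in footnoted cases) before agonist. IC50 ratio = agonist IC50 with antagonist divided by control IC50 in the same preparation; mean ± SEM, n shown.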

[4] = target: Mu-type opioid receptor (Cavia porcellus) (UniProt P97266); assay: Inhibition of morphine binding to Opioid receptor mu 1 of guinea pig ileal longitudinal muscle; method in brief: as §2
[5] = target: Kappa-type opioid receptor (Cavia porcellus) (UniProt P41144); assay: Inhibition of ethylketazocine binding to Opioid receptor kappa 1 of guinea pig ileal longitudinal muscle; method in brief: as §2
[6] = target: Delta-type opioid receptor (Mus musculus) (UniProt P32300); assay: Antagonism of antinociceptive effect of DSLET against delta 2 opioid receptor in male ICR mice at a sc dose of 5 umol/kg; format: functional, organism-based
Method in brief: (§3)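 Male ICR mice, tail-flick antinociception. Antagonist given sc at the stated dose (µmol/kg), pretreatment timed so peak antagonism coincides with the agonist's peak antinociceptive response. Agonists: DPDPE (δ1), DSLET (δ2), morphine (µ), U50488 (κ). ED50 ratio = agonist ED50 with sc antagonist divided by control ED50, with 95% confidence limits.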

[7] = target: Kappa-type opioid receptor (Mus musculus) (UniProt P33534); assay: Antagonism of antinociceptive effect of U-50,488 against kOpioid receptor kappa 1 in male ICR mice at a sc dose of 5 umol/kg; format: functional, organism-based; method in brief: as §3
[8] = target: Mu-type opioid receptor (Mus musculus) (UniProt P42866); assay: Antagonism of antinociceptive effect of morphine against Opioid receptor mu 1 in male ICR mice at a sc dose of 16 umol/kg; format: functional, organism-based; method in brief: as §3
[9] = target: Delta-type opioid receptor (Mus musculus) (UniProt P32300); assay: Antagonism of antinociceptive effect of DPDPE against delta 1 opioid receptor in male ICR mice at a sc dose of 5 umol/kg; format: functional, organism-based; method in brief: as §3
[10] = target: Delta-type opioid receptor (Mus musculus) (UniProt P32300); assay: Antagonism of antinociceptive effect of DPDPE against delta 1 opioid receptor in male ICR mice at a sc dose of 16 umol/kg; format: functional, organism-based; method in brief: as §3
[11] = target: Delta-type opioid receptor (Mus musculus) (UniProt P32300); assay: Antagonism of antinociceptive effect of DSLET against delta 2 opioid receptor in male ICR mice at a sc dose of 16 umol/kg; format: functional, organism-based; method in brief: as §3
[12] = target: Mu-type opioid receptor (Mus musculus) (UniProt P42866); assay: Antagonism of antinociceptive effect of morphine against Opioid receptor mu 1 in male ICR mice at a sc dose of 5 umol/kg.; format: functional, organism-based; method in brief: as §3
[13] = target: Kappa-type opioid receptor (Mus musculus) (UniProt P33534); assay: Antagonism of antinociceptive effect of U-50,488 against kOpioid receptor kappa 1 in male ICR mice at a sc dose of 16 umol/kg; format: functional, organism-based; method in brief: as §3
[14] = target: Mu-type opioid receptor (Mus musculus) (UniProt P42866); assay: Antagonism of antinociceptive effect of morphine against Opioid receptor mu 1 in male ICR mice at a sc dose of 5 umol/kg; format: functional, organism-based; method in brief: as §3
[15] = target: Kappa-type opioid receptor (Mus musculus) (UniProt P33534); assay: Antagonism of antinociceptive effect of U-50,488 against Opioid receptor kappa 1 in male ICR mice at a sc dose of 16 umol/kg; format: functional, organism-based; method in brief: as §3
[16] = target: Kappa-type opioid receptor (Mus musculus) (UniProt P33534); assay: Antagonism of antinociceptive effect of U-50,488 against Opioid receptor kappa 1 in male ICR mice at a sc dose of 5 umol/kg; format: functional, organism-based; method in brief: as §3

Chain of Kappa-type opioid receptor (Mus musculus) (P33534 whole entry): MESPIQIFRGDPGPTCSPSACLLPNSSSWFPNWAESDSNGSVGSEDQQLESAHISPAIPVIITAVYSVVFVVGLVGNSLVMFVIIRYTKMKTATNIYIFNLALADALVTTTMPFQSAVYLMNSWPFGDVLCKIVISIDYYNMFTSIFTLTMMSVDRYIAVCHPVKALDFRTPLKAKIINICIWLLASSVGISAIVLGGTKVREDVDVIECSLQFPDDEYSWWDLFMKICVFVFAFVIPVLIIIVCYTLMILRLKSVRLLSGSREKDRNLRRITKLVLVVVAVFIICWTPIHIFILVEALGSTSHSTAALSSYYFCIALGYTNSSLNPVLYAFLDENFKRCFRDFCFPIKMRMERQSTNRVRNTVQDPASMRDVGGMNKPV
Chain of Delta-type opioid receptor (Mus musculus) (P32300 whole entry): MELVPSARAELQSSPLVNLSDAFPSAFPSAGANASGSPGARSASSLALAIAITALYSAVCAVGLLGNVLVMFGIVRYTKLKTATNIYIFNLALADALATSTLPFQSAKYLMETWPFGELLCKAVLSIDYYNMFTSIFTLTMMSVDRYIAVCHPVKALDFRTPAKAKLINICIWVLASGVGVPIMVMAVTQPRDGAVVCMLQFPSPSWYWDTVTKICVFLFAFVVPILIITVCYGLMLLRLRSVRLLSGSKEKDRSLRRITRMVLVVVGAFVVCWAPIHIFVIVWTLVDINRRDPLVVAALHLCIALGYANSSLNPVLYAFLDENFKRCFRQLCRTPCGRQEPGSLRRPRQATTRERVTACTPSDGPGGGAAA
Chain of Mu-type opioid receptor (Cavia porcellus) (P97266 whole entry): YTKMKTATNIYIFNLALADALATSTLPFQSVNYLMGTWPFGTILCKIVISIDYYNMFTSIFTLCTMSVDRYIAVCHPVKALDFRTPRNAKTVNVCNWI
Chain of Mu-type opioid receptor (Mus musculus) (P42866 whole entry): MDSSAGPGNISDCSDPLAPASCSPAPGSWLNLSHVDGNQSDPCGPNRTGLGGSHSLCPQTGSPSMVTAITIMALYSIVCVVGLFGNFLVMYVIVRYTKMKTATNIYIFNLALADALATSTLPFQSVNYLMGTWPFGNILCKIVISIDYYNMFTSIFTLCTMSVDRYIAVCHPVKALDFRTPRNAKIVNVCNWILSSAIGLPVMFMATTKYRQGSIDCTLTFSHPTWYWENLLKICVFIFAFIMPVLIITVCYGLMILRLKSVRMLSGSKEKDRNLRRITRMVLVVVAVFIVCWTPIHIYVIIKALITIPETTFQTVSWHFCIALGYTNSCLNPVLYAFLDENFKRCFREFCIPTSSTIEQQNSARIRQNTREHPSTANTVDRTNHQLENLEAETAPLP
Chain of Kappa-type opioid receptor (Cavia porcellus) (P41144 whole entry): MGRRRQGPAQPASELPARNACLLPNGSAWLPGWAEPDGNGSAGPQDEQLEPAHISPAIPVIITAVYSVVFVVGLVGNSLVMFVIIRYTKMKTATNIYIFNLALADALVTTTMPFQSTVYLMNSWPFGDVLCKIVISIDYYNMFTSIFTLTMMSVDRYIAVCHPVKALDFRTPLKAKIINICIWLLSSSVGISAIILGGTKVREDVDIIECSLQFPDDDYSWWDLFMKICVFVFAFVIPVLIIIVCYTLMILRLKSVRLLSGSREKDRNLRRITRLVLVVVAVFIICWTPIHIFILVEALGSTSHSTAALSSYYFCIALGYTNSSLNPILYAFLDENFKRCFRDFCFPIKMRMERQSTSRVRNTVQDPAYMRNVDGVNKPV

In the case of COC(=O)c1ccc(/C=C2/C[C@@]3(O)C4Cc5ccc(O)c6c5C3(CCN4CC3CC3)[C@@H](O6)C2=O)cc1 (stereo not given in full), the Selectivity ratio [1] is reported as 3.8, the Selectivity ratio [2] is reported as 14.6 and the IC50 ratio [3] is reported as 14.6. For the same compound, the IC50 ratio [4] was 3.81 and the IC50 ratio [5] was 0.62.

Compound O=C1/C(=C\c2ccccc2F)C[C@@]2(O)C3Cc4ccc(O)c5c4C2(CCN3CC2CC2)[C@H]1O5 (stereo not given in full) has a Selectivity ratio [1] of 4.4, a Selectivity ratio [2] of 10.3 and an IC50 ratio [3] of 17. The IC50 ratio [4] was 3.86 and the IC50 ratio [5] was 1.65.

O=C1/C(=C\c2cccc([N+](=O)[O-])c2)C[C@@]2(O)C3Cc4ccc(O)c5c4C2(CCN3CC2CC2)[C@H]1O5 (stereo not given in full) gave a Selectivity ratio [1] of 5.2, a Selectivity ratio [2] of 5.2 and an IC50 ratio [3] of 5.18. It also gave an IC50 ratio [4] of 1.15 and an IC50 ratio [5] of 0.5.

Work on O=C1/C(=C\c2cccc(F)c2)C[C@@]2(O)C3Cc4ccc(O)c5c4C2(CCN3CC2CC2)[C@H]1O5 (stereo not given in full) yielded a Selectivity ratio [1] of 2.1, a Selectivity ratio [2] of 12.9 and an IC50 ratio [3] of 16.3. For the same compound, the IC50 ratio [4] was 7.83 and the IC50 ratio [5] was 1.26.

With COc1ccc(/C=C2/C[C@@]3(O)C4Cc5ccc(O)c6c5C3(CCN4CC3CC3)[C@@H](O6)C2=O)cc1 (stereo not given in full) the Selectivity ratio [1] was 1.5, the Selectivity ratio [2] was 5.5 and the IC50 ratio [3] was 5.52. For the same compound, the IC50 ratio [4] was 3.75 and the IC50 ratio [5] was 0.92.

In the case of COc1ccccc1/C=C1/C[C@@]2(O)C3Cc4ccc(O)c5c4C2(CCN3CC2CC2)[C@@H](O5)C1=O (stereo not given in full), the Selectivity ratio [1] is reported as 14.1, the ED50 ratio [6] is reported as 0.8 and the ED50 ratio [7] is reported as 0.47. It also gave an ED50 ratio [8] of 5.8, an ED50 ratio [9] of 2 and an ED50 ratio [10] of 11.1. The Selectivity ratio [2] was 120, the ED50 ratio [11] was 6.8 and the ED50 ratio [12] was 1.03. It also gave an IC50 ratio [3] of 120, an ED50 ratio [13] of 0.84 and an IC50 ratio [4] of 8.49. It also gave an IC50 ratio [5] of 1.05.

For Cc1ccc(/C=C2/C[C@@]3(O)C4Cc5ccc(O)c6c5C3(CCN4CC3CC3)[C@@H](O6)C2=O)cc1 (stereo not given in full), the Selectivity ratio [1] was 3.2, the Selectivity ratio [2] was 9.1 and the IC50 ratio [3] was 22.3. For the same compound, the IC50 ratio [4] was 7.05 and the IC50 ratio [5] was 2.45.

Work on O=C1/C(=C\c2ccccc2Cl)C[C@@]2(O)C3Cc4ccc(O)c5c4C2(CCN3CC2CC2)[C@H]1O5 (stereo not given in full) yielded a Selectivity ratio [1] of 130, an ED50 ratio [6] of 0.87 and an ED50 ratio [14] of 0.53. For the same compound, the ED50 ratio [8] was 7.1, the ED50 ratio [15] was 0.9 and the ED50 ratio [9] was 3.7. It also gave an ED50 ratio [10] of 11.4, a Selectivity ratio [2] of 130 and an ED50 ratio [11] of 7.2. The IC50 ratio [3] was 130, the IC50 ratio [4] was 1.34 and the IC50 ratio [5] was 0.85. The ED50 ratio [16] was 0.73.

Compound COc1cccc(/C=C2/C[C@@]3(O)C4Cc5ccc(O)c6c5C3(CCN4CC3CC3)[C@@H](O6)C2=O)c1 (stereo not given in full) has a Selectivity ratio [1] of 2.8, a Selectivity ratio [2] of 18 and an IC50 ratio [3] of 18. The IC50 ratio [4] was 6.44 and the IC50 ratio [5] was 0.95.

Compound O=C1/C(=C\c2ccc(-c3ccc4ccccc4c3)cc2)C[C@@]2(O)C3Cc4ccc(O)c5c4C2(CCN3CC2CC2)[C@H]1O5 (stereo not given in full) has a Selectivity ratio [1] of 3.5, a Selectivity ratio [2] of 11.6 and an IC50 ratio [3] of 11.6. For the same compound, the IC50 ratio [4] was 3.32 and the IC50 ratio [5] was 1.07.

With O=C1/C(=C\c2ccc(-c3cccc4ccccc34)cc2)C[C@@]2(O)C3Cc4ccc(O)c5c4C2(CCN3CC2CC2)[C@H]1O5 (stereo not given in full) the Selectivity ratio [1] was 10.3, the Selectivity ratio [2] was 6.9 and the IC50 ratio [3] was 12.7. For the same compound, the IC50 ratio [4] was 1.23 and the IC50 ratio [5] was 1.85.

Work on O=C1/C(=C\c2ccc([N+](=O)[O-])cc2)C[C@@]2(O)C3Cc4ccc(O)c5c4C2(CCN3CC2CC2)[C@H]1O5 (stereo not given in full) yielded a Selectivity ratio [1] of 0.4, a Selectivity ratio [2] of 1.9 and an IC50 ratio [3] of 1.9. It also gave an IC50 ratio [4] of 4.42 and an IC50 ratio [5] of 1.07.

O=C1/C(=C\c2ccccc2)C[C@@]2(O)[C@H]3Cc4ccc(O)c5c4[C@@]2(CCN3CC2CC2)[C@H]1O5 showed a Selectivity ratio [1] of 2.7, an ED50 ratio [8] of 5.7 and an ED50 ratio [15] of 1.8. For the same compound, the ED50 ratio [10] was 16.8, the Selectivity ratio [2] was 17.5 and the ED50 ratio [11] was 9.6. For the same compound, the IC50 ratio [3] was 35, the IC50 ratio [4] was 13.1 and the IC50 ratio [5] was 2.

Compound O=C1/C(=C\c2ccc(F)cc2)C[C@@]2(O)C3Cc4ccc(O)c5c4C2(CCN3CC2CC2)[C@H]1O5 (stereo not given in full) has a Selectivity ratio [1] of 0.9, a Selectivity ratio [2] of 1.1 and an IC50 ratio [3] of 2.01. The IC50 ratio [4] was 2.23 and the IC50 ratio [5] was 1.86.

Reference: ChEMBL document CHEMBL1131147, “7-Arylidenenaltrexones as selective delta1 opioid receptor antagonists” (J Med Chem, 1998)
